{"data": "Assay results gathered from unrelated publications", "BRAF": "Serine/threonine-protein kinase B-raf (BRAF, Homo sapiens, UniProt P15056)", "note": "Protocols differ between the studies behind these lines."}
{"Structure (SMILES)": "Cn1cncc1[C@@](O)(COc1ccc(C#N)cc1-c1ccc(OC(F)(F)F)cc1)c1ccc(C#N)cc1", "target": "BRAF", "read-out": "cell-free assay", "technique": "competition with immobilised ligand", "concentration": "1 µM", "quantity": "remaining binding", "value": "100%"}
{"Structure (SMILES)": "Cn1cc(-c2cc(F)cc(N3CCn4c(cc5c4CCCC5)C3=O)c2CO)cc(Nc2ccc(N3CCN(C4COC4)CC3)cn2)c1=O", "target": "BRAF", "read-out": "enzyme activity", "mode": "inhibitor", "concentration": "0.1 µM", "quantity": "inhibition", "value": "7%"}
{"Structure (SMILES)": "COc1ncccc1-c1cnn2ccc(N3CCN(C(=O)OC(C)C)CC3)nc12", "target": "BRAF", "read-out": "binding", "technique": "competition with immobilised ligand", "concentration": "1 µM", "quantity": "remaining binding", "value": "100%"}
{"Structure (SMILES)": "Cn1cc(-c2cccc(N3CCc4c(sc5c4CC(C)(C)C5)C3=O)c2CO)cc(Nc2ccncn2)c1=O", "target": "BRAF", "read-out": "enzyme activity", "mode": "inhibitor", "concentration": "1 µM", "quantity": "inhibition", "value": "21%"}
{"Structure (SMILES)": "Nc1ncc(-c2nc(N3CCOCC3)nc(N3CCOCC3)n2)c(C(F)F)n1", "target": "BRAF", "read-out": "binding", "technique": "competition with immobilised ligand", "concentration": "10 µM", "quantity": "remaining binding", "value": "36%"}
{"Structure (SMILES)": "N#CC1(c2ccccn2)CCN(Cc2cc(C(=O)O)c(=O)n3ccccc23)CC1", "target": "BRAF", "read-out": "cell-free assay", "technique": "competition with immobilised ligand", "concentration": "1 µM", "quantity": "remaining binding", "value": "93%"}
{"Structure (SMILES)": "CNS(=O)(=O)Nc1nccc(Cc2c(C)c3ccc(Oc4ncccn4)cc3oc2=O)c1F", "target": "BRAF", "read-out": "cell-free assay", "technique": "competition with immobilised ligand", "concentration": "10 µM", "quantity": "inhibition", "value": "89%"}
{"Structure (SMILES)": "C#Cc1n[nH]c2c(-c3cn(C(C)c4ccccn4)c(=O)[nH]c3=O)cc(F)cc12 (centres unmarked)", "target": "BRAF", "read-out": "enzyme activity", "mode": "inhibitor", "concentration": "1 µM", "quantity": "inhibition", "value": "-2.7%"}
{"Structure (SMILES)": "O=c1[nH]c2ccccc2n1C1CCN(Cc2ccc(-c3[nH]c4cc5ncnc5cc4nc3-c3ccccc3)cc2)CC1", "target": "BRAF", "read-out": "cell-free assay", "concentration": "0.5 µM", "quantity": "remaining signal", "value": "101%"}
{"Structure (SMILES)": "Cc1nn(C)cc1-c1nc2c(N3CCN(Cc4ccc(Cl)cc4)CC3)c(Cl)cnc2[nH]1", "target": "Serine/threonine-protein kinase B-raf (BRAF, Homo sapiens, UniProt P15056, V600E)", "read-out": "binding", "technique": "competition with immobilised ligand", "concentration": "1 µM", "quantity": "remaining binding", "value": "100%"}
{"Structure (SMILES)": "C#Cc1n[nH]c2c(-c3cn([C@@H](C)c4ccccc4)c(=O)[nH]c3=O)cc(F)cc12", "target": "BRAF", "read-out": "enzyme activity", "mode": "inhibitor", "concentration": "0.1 µM", "quantity": "inhibition", "value": "-2.9%"}
